The text below walks through data of ChEMBL document CHEMBL2169776, “Antimicrobial activity of peptidomimetics against multidrug-resistant Escherichia coli: a comparative study of different backbones” (J Med Chem, 2012).

Converted amounts (≈) assume the structure as drawn. Square brackets hold non-standard residues; d marks the D form. Peptide text beside a SMILES is read from it. Nphe = O=C(O)CNCc1ccccc1; Nlys = NCCCCNCC(=O)O Some results are limits rather than exact numbers.

The nature of series [1]: Therapeutic index, ratio of HC10 for human erythrocyte cells to MIC for multidrug resistant bacterial strains. The note with it: read-out: TI. The procedure, abridged:
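TI = hemolytic activity divided by median of MIC values. Hemolysis: washed fresh human RBCs (1% v/v in TBS, pH 7.2) with 2-fold oligomer dilutions (1–128 μM), 37 °C, 1 h; supernatant OD 405 nm; melittin 400 μg/mL = 100%, TBS = 0%. HA = concentration giving ≥10% lysis. MICs by broth microdilution, 35 °C, 16–20 h.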

The test system of series [2] is HeLa. As to the kind of experiment: Cytotoxicity against human HeLa cells assessed as growth inhibition after 1 hr. It is filed as cell-based. The procedure, abridged:
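HeLa cells seeded at 9000 per well, cultured 24 h; at 80−100% confluency washed with HBSS and exposed 1 h (37 °C, 50 rpm) to 2-fold serial dilutions in EMEM. After washing, MTS/PMS (240/2.4 μg/mL) in HBSS added for 1.5 h; formazan read at 492 nm. 0.2% SDS = 0%, EMEM alone = 100%. Test range 1−128 or 8−1024 μM; IC50 reported.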

Series [3] can be described thus: Hemolytic activity against human RBCs after 1 hr by spectrophotometry. It counts as ADME, cell-based. The note with it: erythrocyte. The gist of the method:
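Freshly drawn human erythrocytes washed in TBS (pH 7.2, 10 mM Tris, 150 mM NaCl), 1% v/v suspension mixed with 2-fold serial dilutions (1−128 μM) in water; 1 h at 37 °C. After pelleting, supernatant diluted 1:1 with water and hemoglobin read at OD 405 nm. Melittin (400 μg/mL) = 100%, TBS = 0%. Value is the lowest concentration giving ≥10% lysis.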

The test system of series [4] is Staphylococcus aureus. As to the kind of experiment: Antibacterial activity against methicillin-resistant Staphylococcus aureus isolate after 16 to 20 hrs by broth microdilution assay. It counts as functional.
Series [5] relates to Klebsiella pneumoniae. As to the kind of experiment: Antibacterial activity against multidrug resistant NDM-1 producing Klebsiella pneumoniae isolate after 16 to 20 hrs by broth microdilution assay. It counts as functional. (In general: In broth dilution the organism is exposed to a series of concentrations in liquid medium.)
Series [6] deals with Klebsiella pneumoniae. The series can be described thus: Antibacterial activity against multidrug resistant KPC producing Klebsiella pneumoniae isolate after 16 to 20 hrs by broth microdilution assay. It is filed as functional.
The subject of series [7] is Escherichia coli. As to the kind of experiment: Antibacterial activity against multidrug resistant Amp-C producing Escherichia coli isolate after 16 to 20 hrs by broth microdilution assay. It counts as functional.
Series [8] deals with Escherichia coli. As to the kind of experiment: Antibacterial activity against multidrug resistant NDM-1 producing Escherichia coli isolate after 16 to 20 hrs by broth microdilution assay. It is filed as functional.
Series [9] concerns Escherichia coli. As to the kind of experiment: Antibacterial activity against multidrug resistant ESBL producing Escherichia coli isolate after 16 to 20 hrs by broth microdilution assay. It is filed as functional.
Series [10] relates to Escherichia coli. As to the kind of experiment: Antibacterial activity against Escherichia coli ATCC 25922 after 16 to 20 hrs by broth microdilution assay. It is filed as functional.
Series [11] in a line: Proteolytic stability of compound in presence of Pronase by reverse phase HPLC analysis. It is filed as ADME. The gist of the method:
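Oligomer (2 mg/mL solution, 250 μL) incubated with Pronase (1.0 mg/mL solution, 50 μL) in 10 mM Tris pH 7.5 (1.2 mL); enzyme activity first confirmed on Nα-benzoyl arginine. Degradation followed by analytical reverse-phase HPLC (10−60% B) at 6, 12, 18 and 50 h; degradation product identified by HRMS.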

The term IC50 denotes the midpoint of a concentration-inhibition curve. As a reminder, the MIC is the least concentration at which growth counts as inhibited. A low value points to inhibition by little substance.

`CC(=O)N(CCCCN)CCC(=O)N[C@@H](Cc1ccccc1)C(=O)N(CCCCN)CCC(=O)N[C@@H](Cc1ccccc1)C(=O)N(CCCCN)CCC(=O)N[C@@H](Cc1ccccc1)C(=O)N(CCCCN)CCC(=O)N[C@@H](Cc1ccccc1)C(=O)N(CCCCN)CCC(=O)N[C@@H](Cc1ccccc1)C(=O)N(CCCCN)CCC(=O)N[C@@H](Cc1ccccc1)C(=O)N(CCCCN)CCC(=O)N[C@@H](Cc1ccccc1)C(=O)N(CCCCN)CCC(=O)N[C@@H](Cc1ccccc1)C(N)=O`: the selectivity ratio in [1] was over 11. For the same compound, the half-maximal inhibitory concentration (IC50) in series [2] was found to be 62.6 µM. This compound yielded an HC10 in series [3] of over 128 µM. In addition, the MIC in series [4] was 256 µM (≈ 608 µg/mL); in series [5] it was 256 µM (≈ 608 µg/mL); in series [6], 64 µM (≈ 152 µg/mL); in series [7], 16 µM (≈ 38 µg/mL); in [8] it was 2 µM (≈ 4.75 µg/mL); in series [9], 16 µM (≈ 38 µg/mL). In addition, in series [10], 8 µM (≈ 19 µg/mL) was the least that counted as inhibitory (MIC). In addition, the Stability entry in series [11] is “Stable”.

For `CC(=O)N[C@@H](CCCCN)C(=O)N[C@@H](Cc1ccccc1)C(=O)N[C@@H](CCCCN)C(=O)N[C@@H](Cc1ccccc1)C(=O)N[C@@H](CCCCN)C(=O)N[C@@H](Cc1ccccc1)C(=O)N[C@@H](CCCCN)C(=O)N[C@@H](Cc1ccccc1)C(=O)N[C@@H](CCCCN)C(=O)N[C@@H](Cc1ccccc1)C(=O)N[C@@H](CCCCN)C(=O)N[C@@H](Cc1ccccc1)C(=O)N[C@@H](CCCCN)C(=O)N[C@@H](Cc1ccccc1)C(=O)N[C@@H](CCCCN)C(=O)N[C@@H](Cc1ccccc1)C(N)=O`, the selectivity ratio in series [1] was under 0.004. Moreover, the IC50 in [2] was 19.6 µM. In addition, the HC10 in series [3] is under 1 µM. Also, the MIC in series [4] is 16 µM (≈ 36.2 µg/mL); in [5], over 256 µM; in [6], over 256 µM; in series [7], over 256 µM; in [8], 128 µM (≈ 290 µg/mL); in [9] it was over 256 µM. In series [10], this compound gave an MIC of over 256 µM. Also, in series [11], the Stability entry is “Unstable”.

For the compound `CC(=O)N(CCCCN)CC(=O)N(CC(=O)N(CCCCN)CC(=O)N(CC(=O)N(CCCCN)CC(=O)N(CC(=O)N(CCCCN)CC(=O)N(CC(=O)N(CCCCN)CC(=O)N(CC(=O)N(CCCCN)CC(=O)N(CC(=O)N(CCCCN)CC(=O)N(CC(=O)N(CCCCN)CC(=O)N(CC(N)=O)Cc1ccccc1)Cc1ccccc1)Cc1ccccc1)Cc1ccccc1)Cc1ccccc1)Cc1ccccc1)Cc1ccccc1)Cc1ccccc1` (Ac-[Nlys][Nphe][Nlys][Nphe][Nlys][Nphe][Nlys][Nphe][Nlys][Nphe][Nlys][Nphe][Nlys][Nphe][Nlys][Nphe]-NH2), the selectivity ratio in series [1] was over 4. Moreover, in [2], the half-inhibitory concentration (IC50) was 194 µM. Moreover, the HC10 in [3] was over 128 µM. In addition, the MIC in series [4] was 256 µM (≈ 579 µg/mL); in series [5], 256 µM (≈ 579 µg/mL); in [6], 256 µM (≈ 579 µg/mL); in series [7], 32 µM (≈ 72.4 µg/mL); in series [8], 32 µM (≈ 72.4 µg/mL); in series [9] it was 64 µM (≈ 145 µg/mL). Also, it took 32 µM (≈ 72.4 µg/mL) to inhibit growth in series [10] (MIC). Besides, the Stability result in series [11] is “Stable”.

Take `CC(=O)N[C@H](CCCCN)C(=O)N[C@H](Cc1ccccc1)C(=O)N[C@H](CCCCN)C(=O)N[C@H](Cc1ccccc1)C(=O)N[C@H](CCCCN)C(=O)N[C@H](Cc1ccccc1)C(=O)N[C@H](CCCCN)C(=O)N[C@H](Cc1ccccc1)C(=O)N[C@H](CCCCN)C(=O)N[C@H](Cc1ccccc1)C(=O)N[C@H](CCCCN)C(=O)N[C@H](Cc1ccccc1)C(=O)N[C@H](CCCCN)C(=O)N[C@H](Cc1ccccc1)C(=O)N[C@H](CCCCN)C(=O)N[C@H](Cc1ccccc1)C(N)=O`: the selectivity ratio in series [1] was under 0.008. Further, the IC50 in series [2] worked out at 18.1 µM. In [3], this compound yielded an HC10 of under 1 µM. The MIC came to 16 µM (≈ 36.2 µg/mL) in [4]; 256 µM (≈ 579 µg/mL) in [5]; 256 µM (≈ 579 µg/mL) in series [6]; 256 µM (≈ 579 µg/mL) in series [7]; 128 µM (≈ 290 µg/mL) in [8]; 256 µM (≈ 579 µg/mL) in series [9]. The compound further gave an MIC in series [10] of 128 µM (≈ 290 µg/mL). The Stability result in [11] is recorded as “Stable”.

GENTAMICIN: the minimum inhibitory concentration (MIC) in [4] was 56 µM; in [5], 111 µM; in [6], over 111 µM; in series [7] it was 6.9 µM; in series [8], over 111 µM; in series [9] it was over 111 µM. This compound also showed an MIC in series [10] of 1.7 µM.

As for `O=C(O)c1cn(C2CC2)c2cc(N3CCNCC3)c(F)cc2c1=O` [CIPROFLOXACIN], the figures for the MIC in [4] and in [10] were 19 µM (≈ 6.3 µg/mL) and under 0.1 µM, respectively.

Take `CC(=O)N[C@@H](CCCCN)C(=O)N(CCC(=O)N[C@@H](CCCCN)C(=O)N(CCC(=O)N[C@@H](CCCCN)C(=O)N(CCC(=O)N[C@@H](CCCCN)C(=O)N(CCC(=O)N[C@@H](CCCCN)C(=O)N(CCC(=O)N[C@@H](CCCCN)C(=O)N(CCC(=O)N[C@@H](CCCCN)C(=O)N(CCC(=O)N[C@@H](CCCCN)C(=O)N(CCC(N)=O)Cc1ccccc1)Cc1ccccc1)Cc1ccccc1)Cc1ccccc1)Cc1ccccc1)Cc1ccccc1)Cc1ccccc1)Cc1ccccc1`: the selectivity ratio in series [1] is over 21. In series [2], the half-maximal inhibitory concentration (IC50) came out at 25.9 µM. For the same compound, the HC10 in [3] was over 128 µM. The MIC in series [4] was over 256 µM; in series [5], 256 µM (≈ 608 µg/mL); in series [6], 128 µM (≈ 304 µg/mL); in [7], 8 µM (≈ 19 µg/mL); in series [8] it was 4 µM (≈ 9.5 µg/mL); in series [9] it was 4 µM (≈ 9.5 µg/mL). The minimal inhibitory concentration (MIC) in series [10] is 8 µM (≈ 19 µg/mL). Also, in series [11], the Stability entry is “Stable”.

Regarding `CO/N=C(\C(=O)N[C@@H]1C(=O)N2C(C(=O)O)=C(COC(C)=O)CS[C@H]12)c1csc(N)n1` [CEFOTAXIME], the MIC in series [4] was 34 µM (≈ 15.5 µg/mL); in series [5] it was over 134 µM; in series [6] it was over 134 µM; in [7] it was 2.1 µM (≈ 0.956 µg/mL); in series [8] it was over 134 µM; in [9], over 134 µM. Further, in [10], the MIC was under 0.1 µM.

Take `CC(=O)N[C@@H](CCCCN)C(=O)N(CC(=O)N[C@@H](CCCCN)C(=O)N(CC(=O)N[C@@H](CCCCN)C(=O)N(CC(=O)N[C@@H](CCCCN)C(=O)N(CC(=O)N[C@@H](CCCCN)C(=O)N(CC(=O)N[C@@H](CCCCN)C(=O)N(CC(=O)N[C@@H](CCCCN)C(=O)N(CC(=O)N[C@@H](CCCCN)C(=O)N(CC(N)=O)Cc1ccccc1)Cc1ccccc1)Cc1ccccc1)Cc1ccccc1)Cc1ccccc1)Cc1ccccc1)Cc1ccccc1)Cc1ccccc1` (Ac-K[Nphe]K[Nphe]K[Nphe]K[Nphe]K[Nphe]K[Nphe]K[Nphe]K[Nphe]-NH2): the selectivity ratio in series [1] is over 21. The concentration for half-maximal inhibition (IC50) in [2] stood at 101 µM. The same compound yielded an HC10 in [3] of over 128 µM. In addition, the minimal inhibitory concentration (MIC) in [4] came to 256 µM (≈ 579 µg/mL); in series [5] it was 128 µM (≈ 290 µg/mL); in [6], 128 µM (≈ 290 µg/mL); in [7] it was 8 µM (≈ 18.1 µg/mL); in [8] it was 2 µM (≈ 4.52 µg/mL); in [9] it was 8 µM (≈ 18.1 µg/mL). This compound had an MIC in series [10] of 4 µM (≈ 9.05 µg/mL). Also, in [11], the Stability entry is on record as “Stable”.

Turning to `CC(=O)N(CCCCN)CC(=O)N[C@@H](Cc1ccccc1)C(=O)N(CCCCN)CC(=O)N[C@@H](Cc1ccccc1)C(=O)N(CCCCN)CC(=O)N[C@@H](Cc1ccccc1)C(=O)N(CCCCN)CC(=O)N[C@@H](Cc1ccccc1)C(=O)N(CCCCN)CC(=O)N[C@@H](Cc1ccccc1)C(=O)N(CCCCN)CC(=O)N[C@@H](Cc1ccccc1)C(=O)N(CCCCN)CC(=O)N[C@@H](Cc1ccccc1)C(=O)N(CCCCN)CC(=O)N[C@@H](Cc1ccccc1)C(N)=O` (Ac-[Nlys]F[Nlys]F[Nlys]F[Nlys]F[Nlys]F[Nlys]F[Nlys]F[Nlys]F-NH2), the selectivity ratio in series [1] was over 5. The half-inhibitory concentration (IC50) in [2] was found to be 267 µM. The same compound displayed an HC10 in [3] of over 128 µM. The minimum inhibitory concentration (MIC) in [4] was over 256 µM; in series [5], 256 µM (≈ 579 µg/mL); in [6] it was 256 µM (≈ 579 µg/mL); in series [7] it was 32 µM (≈ 72.4 µg/mL); in series [8], 32 µM (≈ 72.4 µg/mL); in [9], 16 µM (≈ 36.2 µg/mL). Besides, it took 16 µM (≈ 36.2 µg/mL) to inhibit growth in [10] (MIC).
